EBI2 antag = EBI2 receptor antagonists, beta-arrestin recruitment, primary screen, cell-based, luminescence, 7a,25-OHC stimulation, uHTS; G-protein coupled receptor 183 (Homo sapiens), P32249; actives 0.81% (n = 360,000); 7a,25-OHC stimulated; inhibition, % at 5 µM; in the data active = inhibition above about 38%;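 also: enzyme fragment complementation signal reports receptor beta-arrestin coupling in cells; 0% = agonist plus DMSO wells and 100% = wells without agonist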
Target sequence (P32249 whole entry, looked up, the tested form may be a part): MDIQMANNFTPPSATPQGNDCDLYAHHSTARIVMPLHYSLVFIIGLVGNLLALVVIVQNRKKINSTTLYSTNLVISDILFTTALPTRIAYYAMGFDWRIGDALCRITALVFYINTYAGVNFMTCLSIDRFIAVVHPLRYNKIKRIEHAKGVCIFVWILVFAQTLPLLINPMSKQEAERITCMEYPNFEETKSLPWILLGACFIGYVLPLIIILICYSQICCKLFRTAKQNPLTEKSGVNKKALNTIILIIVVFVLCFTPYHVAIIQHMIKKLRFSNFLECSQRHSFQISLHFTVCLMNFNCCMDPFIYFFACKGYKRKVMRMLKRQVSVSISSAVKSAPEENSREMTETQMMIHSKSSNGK
MPTP block = mitochondrial permeability transition pore inhibitors, primary screen, biochemical, isolated mouse mitochondria, absorbance | Ca2+ swelling absorbance, 30 min | inhibition, % at 10 µM | AID 602449, 2012 | actives 1.4% (n = 360,000);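 active = inhibition of 50% or more, scaled per plate between neutral and stimulator controls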;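 also: 0% = DMSO wells given calcium and 100% = 1 mM EGTA wells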
GRIN3A LBD mod = binders of NR3A ligand-binding domain, primary screen, biophysical, differential scanning fluorimetry, uHTS | Tm shift relative to glycine control, % at 25 µM | NR3A LBD differential scanning fluorimetry, Tm shift; 0% = protein alone, 100% = glycine-bound protein | actives 2.5% (n = 340,000) | Glutamate receptor ionotropic, NMDA 3A (GRIN3A) ligand-binding domain;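 active = melting temperature shift of at least 10% of the positive control shift, at one fixed dose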
SENP1 inh = human SENP1 catalytic domain inhibitors, primary screen, biochemical, FRET, uHTS; inhibition, % at 10 µM; recombinant SENP1 catalytic domain, CyPet-SUMO1-YPet FRET cleavage; Sentrin-specific protease 1 (Homo sapiens), Q9P0U3; actives 0.21% (n = 360,000); AID 624204, 2012;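 active = inhibition at least 30% at 10 µM, raw YFP signal under a set limit, fluorescence ratio 0.5 to 1.5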;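 also: 0% = enzyme with DMSO and 100% = no enzyme wells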
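Test system: human SENP1 catalytic domain; medium: Tris pH 8 buffer plus EDTA, NaCl, BME, BSA, NP40, catalase; incubation: 50 min reaction at room temperature; technique: FRET, CFP and YFP emission; controls: no-enzyme low control and enzyme-plus-DMSO high control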
Rh123 counter = fluorescence retest of MPTP screen hits in isolated mitochondria, single concentration; shares compounds with MPTP block; membrane potential, Rhodamine 123 fluorescence; inhibition, % at 10 µM; actives 78% (n = 5,000); AID 624504, 2012; in the data active = inhibition above about 22%;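 also: 0% = DMSO vehicle and 100% = positive control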
MPTP swell DR = mitochondrial permeability transition pore inhibitors, dose response, biochemical, absorbance, uHTS hits; shares compounds with MPTP block; isolated mitochondria swelling; IC50, µM; actives 58% (n = 780); in the data active = IC50 below about 20 µM
MPTP cs DR = fluorescent counter-screen in isolated mitochondria, dose response, counter-screen for MPTP inhibitor project, biochemical, fluorescence, uHTS hits; AID 651564, 2012; actives 49% (n = 780); IC50, µM; shares compounds with MPTP block; isolated mitochondria counterscreen, fluorescence read-out; in the data active = IC50 below about 80 µM
The depositor's hits bear a star; i = inactive; · = no result shown. Rows were chosen to be rich in hits. Some 4.4% of all compounds tested hit in one or more screens of this group.

SMILES	EBI2 antag	MPTP block	GRIN3A LBD mod	SENP1 inh	Rh123 counter	others
CCC1CCc2sc(C(=O)NC3CCN(Cc4ccccc4)CC3)cc2C1 (stereo not drawn)	4	76*	2	-9	-5	MPTP swell DR=11*;MPTP cs DR=27*
Cc1cc(NC(=O)c2ccc(C)c(C)c2)no1	-3	0	2	-1	·
CCCCC(=O)Nc1cccc(-c2csc(-c3ccccc3)n2)c1	18	57*	1	4	58*
COc1cc(NC(=O)c2cc(-c3ccc(C)cc3)on2)cc(OC)c1OC	10	1	-3	-1	·
CC(C)(C)C(=O)NC(=S)NNC(=O)C(c1ccccc1)c1ccccc1	-1	92*	-1	5	-8
Cc1ccc2c(c1)-c1c(cnn1CC(=O)NC(C)CCc1ccco1)CO2 (stereo not drawn)	9	0	-1	-8	·
COc1ccc(C(=O)c2cn(-c3cccc(Br)c3)nc2C(C)=O)cc1	-2	5	3	0	·
CSCCC(NC(N)=O)C(=O)Nc1ccc(C)cc1 (stereo not drawn)	4	1	-2	2	·
Cc1nc2ccccc2n1C1CC(=O)N(Cc2ccccc2)C1=O (stereo not drawn)	-8	65*	1	1	58*
COc1ccccc1C(=O)NNC(=S)NC(=O)c1sc2ccccc2c1Cl	3	98*	-3	0	-11
NC(c1ccccc1)c1csc(NC(=O)Nc2cccc(Cl)c2)n1 (stereo not drawn)	-27	3	·	3	·
CCOC(=O)N1CCC(N2Cc3cccc(C(=O)N4CCN(c5cccc(Cl)c5)CC4)c3C2=O)CC1	-9	2	-1	3	·
COc1ccccc1N1CCN(C(=O)Nc2cccc(Cl)c2)CC1	12	-4	-1	0	·
N#Cc1c(C(F)(F)F)cc(=O)n2c1[nH]c1ccccc12	-3	92*	1	-27	94*
NS(=O)(=O)c1ccc(CCNC(=O)COC(=O)c2nc(Cl)ccc2Cl)cc1	-7	2	0	-2	·
O=C(COC(=O)Cc1ccc(Cl)cc1Cl)Nc1ccc(OC(F)F)cc1	-9	1	-12	3	·
COc1ccccc1C=NN=C(NN=Cc1ccccc1OC)NN=Cc1ccccc1OC	-30	94*	-2	0	97*
Cc1ccc2nc(/C(C#N)=C\c3ccc(Oc4ccc([N+](=O)[O-])cn4)cc3)[nH]c2c1	32	65*	12*	-30	19	MPTP swell DR=>100;MPTP cs DR=10*
CCN(CC)C(=O)COc1ccc(/C(C)=N/NC(=O)c2ccccc2-n2cccc2)cc1	-9	0	-2	1	·
CC(=O)Nc1ccc(NC(=O)C2CCCN2C(=O)NCc2ccccc2)cc1 (stereo not drawn)	4	1	0	-1	·
COC(=O)c1ccc(N2CCN(C)CC2)c(NC(=O)c2cccs2)c1	-5	-2	3	5	·
Cc1cc(C(=O)NC2CCCc3c2cnn3-c2ccc(C(C)(C)C)cc2)nn1C (stereo not drawn)	-12	89*	1	0	105*
Cc1ccc(S(=O)(=O)c2nnn3c2nc(Nc2cccc(C)c2)c2ccccc23)cc1	24	65*	9	-17	25*
CCOC(=O)C1CCN(C(=O)CCc2ccc(S(=O)(=O)NCC(C)C)cc2)CC1	5	0	0	-1	·
CCOc1ccc(NC(=S)NC(=O)Cc2ccccc2)cc1	-8	0	1	-2	·
O=C(O)c1ccccc1C=NNc1ccc([N+](=O)[O-])cn1	-6	-1	0	-35	·
O=C1CC(c2ccccc2)=NN1c1nc(-c2ccccc2)cs1	-4	67*	2	-11	42*
COc1ccc(NC(=O)C2CC(=O)OC23CCOC(C)(C)C3)cc1 (stereo not drawn)	-9	2	2	1	·
COc1ccc(CCn2c(=N)c(S(=O)(=O)c3ccc(Cl)cc3)cc3c(=O)n4ccccc4nc32)cc1	7	-2	1	-31	·

Assay outcomes: PubChem BioAssay, Sanford-Burnham Center for Chemical Genomics
